In ChEMBL document CHEMBL1938383, “Novel 5- and 6-subtituted benzothiazoles with improved physicochemical properties: potent S1P₁ agonists with in vivo lymphocyte-depleting activity” (Bioorg Med Chem Lett, 2012):

Legend:
[1] = target: T1, Sphingosine 1-phosphate receptor 3 (Homo sapiens, UniProt Q99500); assay: Agonist activity at human S1P3 receptor expressed in CHO cells coexpressing Gq/i5 protein by calcium flux assay; format: functional, cell-based
Procedure, shortened: (§1)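 Ca²⁺ flux read-out in CHO cells stably co-expressing human S1P3 and chimeric Gq/i5 G-protein.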

Rattus norvegicus [2] = assay: Immunosuppressive activity in Lewis rat assessed as reduction of circulating lymphocytes at 1 mg/kg, po after 24 hrs; format: functional; parameters: scale not given: the % may be the effect or the level left
[3] = target: T2, Sphingosine 1-phosphate receptor 1 (Homo sapiens, UniProt P21453); assay: Agonist activity at human S1P1 receptor expressed in U20S cells coexpressing eGFP assessed as receptor internalization after 1 hr by microscopy analysis; format: functional, cell-based, U2OS
Procedure, shortened: (§2)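 hS1P1–eGFP U2OS cells held in serum-free medium 2 h, then exposed to compound 1 h at 37 °C. Cells fixed in 4% formaldehyde, nuclei stained with Hoechst, imaged by automated microscopy. Potency and efficacy from GFP-containing endosomes per cell plotted against concentration. Efficacy expressed relative to 0.200 µM S1P.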

[4] = target: T2, Sphingosine 1-phosphate receptor 1; assay: Agonist activity at human S1P1 receptor expressed in U20S cells coexpressing eGFP assessed as receptor internalization after 1 hr by microscopy analysis relative to S1P1; format: functional, cell-based; conditions: U2OS; procedure, shortened: as §2
Homo sapiens = species on record: Homo sapiens; assay: Selectivity ratio of EC50 for human S1P3 receptor to EC50 for human S1P1 receptor
[5] = target: T1, Sphingosine 1-phosphate receptor 3; assay: Agonist activity at human S1P3 receptor expressed in CHO cells coexpressing Gq/i5 protein by calcium flux assay relative to control; format: functional, cell-based; procedure, shortened: as §1
[6] = Ratio of plasma concentration in Lewis rat at 10 mg/kg, po after 4 hrs to EC50 for human S1P1 receptor expressed in U20S cells; format: ADME, organism-based; parameters: dose 10 mg/kg, route oral; conditions: in vivo
[7] = Plasma concentration in Lewis rat at 10 mg/kg, po after 4 hrs; format: ADME, organism-based; parameters: dose 10 mg/kg, route oral
Procedure, shortened: (§3)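 Female Lewis rats (250 g, 6–8 wk), acclimatized ≥1 week, N = 5/group. Given vehicle (20% captisol in water) or 10 mg/kg compound in 20% captisol/water by oral gavage (10 mL/kg). Killed by CO₂ 4 h post-dose, blood taken by cardiac puncture. Total blood lymphocytes counted and total plasma concentration measured. Significance vs vehicle by ANOVA/Dunnett's test.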

Rattus norvegicus [8] = assay: Immunosuppressive activity in Lewis rat assessed as reduction of circulating lymphocytes at 10 mg/kg, po after 4 hrs; format: functional; parameters: scale not given: the % may be the effect or the level left; procedure, shortened: as §3

T1 sequence (Q99500 whole entry): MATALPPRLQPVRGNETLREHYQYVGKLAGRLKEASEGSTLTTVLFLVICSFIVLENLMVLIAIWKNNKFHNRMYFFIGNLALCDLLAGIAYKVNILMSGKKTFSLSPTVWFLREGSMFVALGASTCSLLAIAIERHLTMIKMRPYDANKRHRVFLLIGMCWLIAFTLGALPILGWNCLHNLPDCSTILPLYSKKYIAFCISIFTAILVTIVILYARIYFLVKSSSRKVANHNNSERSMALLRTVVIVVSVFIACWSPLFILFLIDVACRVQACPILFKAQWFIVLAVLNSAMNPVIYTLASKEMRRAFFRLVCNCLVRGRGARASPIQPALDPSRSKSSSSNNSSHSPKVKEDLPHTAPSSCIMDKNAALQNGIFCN
T2 sequence (P21453 whole entry): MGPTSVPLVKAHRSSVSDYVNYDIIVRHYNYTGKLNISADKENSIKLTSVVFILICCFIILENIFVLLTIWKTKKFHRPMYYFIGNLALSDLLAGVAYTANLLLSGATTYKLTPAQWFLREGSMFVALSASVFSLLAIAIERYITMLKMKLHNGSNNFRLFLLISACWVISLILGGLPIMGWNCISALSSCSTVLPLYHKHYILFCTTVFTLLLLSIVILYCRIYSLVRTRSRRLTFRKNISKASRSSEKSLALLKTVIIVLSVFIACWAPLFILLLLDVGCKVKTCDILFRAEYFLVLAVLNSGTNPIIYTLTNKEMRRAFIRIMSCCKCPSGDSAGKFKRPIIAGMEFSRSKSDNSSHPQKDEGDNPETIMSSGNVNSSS

O=C(O)C1CN(Cc2ccc(-c3nc4cc(Cc5ccccc5)ccc4s3)c(F)c2)C1
EC50 [1]: 1.21 µM
Activity (Rattus norvegicus [2]): 58%
EC50 [3]: 0.041 µM

O=C(O)C1CN(Cc2ccc(-c3nc4ccc(C5(c6ccccc6)CC5)nc4s3)c(F)c2)C1
EC50 [1]: 0.888 µM
EC50 [3]: 0.002 µM

O=C(O)C1CN(Cc2ccc(-c3nc4cc(Cc5ccccn5)ccc4s3)c(F)c2)C1
EC50 [1]: > 25 µM
Efficacy [4]: 94%
Ratio EC50 (Homo sapiens): > 37
EC50 [3]: 0.68 µM

O=C(O)C1CN(Cc2ccc(-c3nc4ccc(Cc5ccccn5)cc4s3)c(F)c2)C1
EC50 [1]: > 25 µM
Efficacy [4]: 71%
EC50 [3]: 1.96 µM

O=C(O)C1CN(Cc2ccc(-c3nc4ccc(C5(c6ccccn6)CC5)cc4s3)c(F)c2)C1
EC50 [1]: > 25 µM
Efficacy [4]: 90%
Ratio EC50 (Homo sapiens): > 105
EC50 [3]: 0.24 µM

O=C(c1ccc2nc(-c3ccc(CN4CC(C(=O)O)C4)cc3F)sc2c1)c1ccccn1
EC50 [1]: > 25 µM
Efficacy [4]: 50%
EC50 [3]: 1.3 µM

O=C(O)C1CN(Cc2ccc(-c3nc4ccc(C(=O)N5CCCCC5)cc4s3)c(F)c2)C1
EC50 [1]: > 25 µM
Efficacy [4]: 95%
EC50 [3]: 1.17 µM

O=C(O)C1CN(Cc2ccc(-c3nc4ccc(C(=O)N5CCCCCC5)cc4s3)c(F)c2)C1
EC50 [1]: > 25 µM
Efficacy [4]: 108%
EC50 [3]: 2.72 µM

O=C(O)C1CN(Cc2ccc(-c3nc4ccc(C(=O)N5CCCC5)cc4s3)c(F)c2)C1
EC50 [1]: > 25 µM
EC50 [3]: > 20 µM

O=C(O)C1CN(Cc2ccc(-c3nc4ccc(C(=O)N5CCSC5)cc4s3)c(F)c2)C1
EC50 [1]: 7.42 µM
Efficacy [4]: 110%
Efficacy [5]: 21%
EC50 [3]: 2.71 µM

CC1(C)SCCN1C(=O)c1ccc2nc(-c3ccc(CN4CC(C(=O)O)C4)cc3F)sc2c1
EC50 [1]: 2.68 µM
Efficacy [4]: 80%
Efficacy [5]: 72%
EC50 [3]: 0.43 µM

CC(c1ccc2sc(-c3ccc(CN4CC(C(=O)O)C4)cc3F)nc2c1)c1ccccn1 (racemic)
EC50 [1]: > 25 µM
Efficacy [4]: 62%
EC50 [3]: 2.37 µM

CC(c1ccc2nc(-c3ccc(CN4CC(C(=O)O)C4)cc3F)sc2c1)c1ccccn1 (racemic)
EC50 [1]: > 25 µM
Efficacy [4]: 79%
EC50 [3]: 0.57 µM

CC1SCCN1C(=O)c1ccc2nc(-c3ccc(CN4CC(C(=O)O)C4)cc3F)sc2c1 (racemic)
EC50 [1]: 2.04 µM
Efficacy [4]: 90%
Efficacy [5]: 71%
EC50 [3]: 0.042 µM

CC(C)C1SCCN1C(=O)c1ccc2nc(-c3ccc(CN4CC(C(=O)O)C4)cc3F)sc2c1 (racemic)
EC50 [1]: 0.9 µM
Efficacy [4]: 96%
Efficacy [5]: 87%
EC50 [3]: 0.049 µM

CCC(c1ccc2nc(-c3ccc(CN4CC(C(=O)O)C4)cc3F)sc2c1)c1ccccn1 (single isomer, unassigned) [listing 1 of 2 here]
EC50 [1]: 2.06 µM
EC50 [3]: 0.1 µM

CCC(c1ccc2nc(-c3ccc(CN4CC(C(=O)O)C4)cc3F)sc2c1)c1ccccn1 (single isomer, unassigned) [listing 2 of 2 here]
Efficacy [4]: 95%
Efficacy [5]: 82%

CCC(c1ccc2nc(-c3ccc(CN4CC(C(=O)O)C4)cc3F)sc2c1)c1ccccn1 (single isomer, unassigned; (+)) [listing 1 of 2 here]
EC50 [1]: 9.75 µM
EC50 [3]: 0.52 µM

CCC1SCCN1C(=O)c1ccc2nc(-c3ccc(CN4CC(C(=O)O)C4)cc3F)sc2c1 (single isomer, unassigned; (+)) [listing 1 of 2 here]
EC50 [1]: 0.39 µM
Ratio [6]: 10
EC50 [3]: 0.017 µM
concentration ([7]; in vivo, 4 h): 190 nM
Activity (Rattus norvegicus [8]): 55%

CCC(c1ccc2nc(-c3ccc(CN4CC(C(=O)O)C4)cc3F)sc2c1)c1ccccn1 (single isomer, unassigned; (+)) [listing 2 of 2 here]
Efficacy [4]: 93%
Efficacy [5]: 30%

CCC1SCCN1C(=O)c1ccc2nc(-c3ccc(CN4CC(C(=O)O)C4)cc3F)sc2c1 (single isomer, unassigned; (+)) [listing 2 of 2 here]
Efficacy [4]: 107%
Ratio EC50 (Homo sapiens): 23
Efficacy [5]: 82%

CCC1SCCN1C(=O)c1ccc2nc(-c3ccc(CN4CC(C(=O)O)C4)cc3F)sc2c1 (stereo in doubt; (-)-11f) [listing 1 of 2 here]
EC50 [1]: 6.24 µM
EC50 [3]: 0.15 µM
concentration at 4 h ([7]; Lewis, plasma): 130 nM
Activity (Rattus norvegicus [8]): 24%

CCC1SCCN1C(=O)c1ccc2nc(-c3ccc(CN4CC(C(=O)O)C4)cc3F)sc2c1 (stereo in doubt; (-)-11f) [listing 2 of 2 here]
Efficacy [4]: 106%
Efficacy [5]: 36%
